# Screens as filed in PubChem.
# PostGolgi ctrl: inhibits growth of the yeast control strain; efflux-deficient yeast background strain, growth absorbance A615, 16 h; inhibition, % at 10 µM; 5% of 98,000 active
# E coli WT exp: blocks growth of wild type E. coli BW25113. OD600 absorbance. growth inhibition, % at 100 µM. 0.15% of 98,000 active;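 active = growth inhibition above about 50% at one test dose, limit read from the data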;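 note: growth measured after 20 h incubation at 37 °C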
# tolC growth inh: blocks growth of E. coli BW25113 tolC mutant. 2.2% of 65,000 active. OD615. growth inhibition, % at 10 µM (by protocol);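 active = growth inhibition at or above a cutoff equal to the mean over every tested compound plus 3 SD, cut at about 60% in these data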;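 note: growth measured after 20 h incubation at 37 °C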
#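 Signal: optical density read at 615 nm; Assay system: E. coli ΔtolC::kan strain BW25113; Times: 20 h incubation with compound, 37 °C; Dosing: 10 µM final, single dose.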
# PostGolgi yeast: growth inhibition of a yeast mutant, post-Golgi transport screen; post-Golgi transport phenotypic cell assay; inhibition, % at 10 µM; 0.9% of 98,000 active;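 note: yeast cells grown in 1536-well plates; yeast grown about 18 h at 30C before absorbance read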
# Cav32 inh: blocks human Cav3.2 T-type calcium channel; O95180; 4% of 100,000 active; B-score at 10 µM; Cav3.2-expressing cells, Fluo-4 calcium fluorescence FDSS; stronger effect = lower value;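 active = single-dose well whose peak fluorescence ratio is a statistical outlier from its plate by either plate-standardised score or position-corrected B-score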
# A number is an active result; n = inactive; x = no result shown. Only some compounds are listed: those with a hit (about 8.4% of all), similar ones and a draw of the others. Cut-off read from the data, not from the text of the source, unless noted: active = inhibition above about 30%; inactive = the rest.
SMILES,PostGolgi ctrl,E coli WT exp,tolC growth inh,PostGolgi yeast,Cav32 inh
O=C(CCCCCC(=O)N(CCO)CCO)N(CCO)CCO,n,n,n,n,n
Oc1ccc(/C=N/Nc2cc(N3CCOCC3)nc(N3CCOCC3)n2)cc1,x,x,x,x,n
CCOC(=O)c1sc(C(=O)OCC)c(OCCO)c1OCCO,n,n,n,n,n
CC(C)N(C(=O)CSc1nnc(-c2cc3ccccc3cc2O)n1Cc1ccco1)C(C)C,n,n,n,n,-6.6
Nc1nc(-c2ccccc2)cc(-c2ccccc2O)n1,35,n,n,54,n
O=C(c1cnn2c(C(F)(F)F)cc(-c3cccs3)nc12)N1CCN(Cc2ccccc2)CC1,x,x,x,x,n
C=CCNc1ncnc2c1[nH]c1ccccc12,n,77.0,n,n,n
Cn1ncc(C#N)c1NC(=O)c1cc(-c2ccccc2Cl)on1,30,n,x,n,n
Cn1c(=O)n(C/C=C/c2ccccc2)c(=O)c2c1nc1n2CCCN1Cc1ccccc1,32,n,n,n,n
O=C(C=C1SCCS1)/C=C/c1ccco1,32,n,x,n,x
CC1Cc2nc(SCC(=O)NCc3ccco3)n(Cc3ccccc3)c(=O)c2S1 (configuration not stated),43,n,n,n,n
CCn1c(SCC(=O)Nc2nc(C)c(C(=O)OC)s2)nnc1C(C)C,n,n,n,n,n
COc1ccc(-n2ncc(S(=O)(=O)c3ccccc3)c2-c2ccc(Cl)cc2)cc1,n,n,x,n,-6.7
O=C(CSc1nc2c(sc3ccccc32)c(=O)n1Cc1ccccc1)NCC1CCCO1 (configuration not stated),n,n,x,n,n
C/C=C1\COC(C(=O)NCc2cccc(OC)c2OC)(C(F)(F)F)C=C1C=C1CCCCC1 (configuration not stated),x,x,x,x,-4.2
Cc1cc(/C=N/n2cnnc2)c(C)n1-c1cc(Cl)ccc1Cl,n,n,n,n,n
CCOc1ccc(C(=O)CN2CCN(S(=O)(=O)c3ccc(Cl)cc3)CC2)cc1,32,n,n,n,n
COC(=O)c1ccc(/C=N/OCC(=O)NC2CCCC(C)C2C)cc1 (configuration not stated),40.4,n,x,n,n
COc1ccccc1Nc1nc(C2(C)CCC(=O)O2)cs1 (configuration not stated),n,n,n,n,n
O=S(=O)(c1ccc(OCC(O)CN2CCN(c3ccccc3O)CC2)cc1)N1CCOCC1 (configuration not stated),45,n,n,n,n
COc1ccc(S(=O)(=O)N(Cc2ccc(OC)c(OC)c2)Cc2ccco2)cc1,n,n,n,n,x
COC(=O)Cn1c(=NC(=O)CSC(C)=O)sc2ccccc21,n,n,n,n,-6.2
Cc1ccccc1NC(=S)NC1CC2CCC(C1)N2Cc1ccco1 (configuration not stated),n,n,x,n,n
CCOC(=O)Cc1csc(NC(=O)CSc2nncn2C)n1,x,x,x,x,n
CCN(CC(=O)Nc1ccc2c(c1)OCO2)Cc1nc2ccccc2c(=O)[nH]1,31,n,n,n,n
SMILES,PostGolgi ctrl,E coli WT exp,tolC growth inh,PostGolgi yeast,Cav32 inh
Cn1cccc1Cc1nnc(SCC(=O)Nc2ccccc2F)n1-c1ccc(F)cc1,n,n,n,n,n
COc1ccccc1N1CCN(CC(=O)Nc2ccc(Cl)c(C(F)(F)F)c2)CC1,x,x,x,x,-4.2
CC(C)CNS(=O)(=O)c1ccc(CCC(=O)Nc2cc(Cl)ccc2Oc2ccccc2)cc1,n,n,x,n,-6.2
CCOc1ccc2nc(NC(NC(=O)CC)(C(=O)OC)C(F)(F)F)sc2c1 (configuration not stated),n,n,n,n,n
COc1ccc(N(Cc2ccccc2)C(=O)CSc2nnc(Cn3nnc4ccccc43)o2)cc1,n,n,x,n,-5.8
CC1=CCC(C(C)(C)NC(=O)c2ccccc2)C/C1=N\O (configuration not stated),x,x,n,x,n
Cc1ccc(C(=O)CSc2ncnc3sc4c(c23)CCC(C)C4)cc1 (configuration not stated),x,x,x,x,n
O=C(/C=C/c1cccs1)c1ccc(Br)cc1,n,n,x,n,n
Cc1oc(-c2cccc(Cl)c2)nc1CN1CCC(C(=O)NCc2ccco2)CC1,n,n,n,n,-4.3
Cc1ccc(-c2cc(-c3cccc(F)c3)n[nH]2)c(O)c1,43,n,n,n,n
[O-][N+]1=c2ccc(Nc3ccccc3)cc2=NC12CCCCC2,n,n,90,n,n
CC(=O)COC(=O)c1cccc(N2C(=O)C3C4C=CC(C4)C3C2=O)c1 (configuration not stated),31,n,n,n,n
O=C(Nc1cccc2ccccc12)c1nn(C23CC4CC(CC(C4)C2)C3)cc1[N+](=O)[O-],85,n,x,47,n
CCCCOc1[nH]c2nc(-c3ccco3)n(Cc3ccco3)c(=N)c2c1C#N,n,n,78,n,x
CCOC(=O)C1=C(C)N(C)C(C)=C(C(=O)OCC)C1c1ccc(C(=O)OC)cc1,n,n,x,n,-7
CCCCNC(=O)C(C#N)c1nc2ccccc2nc1N1CCN(Cc2ccc3c(c2)OCO3)CC1 (configuration not stated),x,x,n,x,x
